Shown are actives, neighbours in structure and some others; about 1.8% of the full set was active somewhere.
NR2E3 ag-1 – agonists of human nuclear receptor NR2E3; inhibition of corepressor binding, % at 4.78 µM; Q9Y5X4; hit rate 0.12% among 320,000; GST-NR2E3/biotin-RetCOR TR-FRET, 1536-well; AID 2300;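 active = percent inhibition above the cutoff of mean plus 3 SD of all tested compounds, set per screening campaign, cut at about 20% in these data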;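 also: 0% = DMSO wells and 100% = biotin wells as full block of FRET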
Target sequence (Q9Y5X4 whole entry, looked up): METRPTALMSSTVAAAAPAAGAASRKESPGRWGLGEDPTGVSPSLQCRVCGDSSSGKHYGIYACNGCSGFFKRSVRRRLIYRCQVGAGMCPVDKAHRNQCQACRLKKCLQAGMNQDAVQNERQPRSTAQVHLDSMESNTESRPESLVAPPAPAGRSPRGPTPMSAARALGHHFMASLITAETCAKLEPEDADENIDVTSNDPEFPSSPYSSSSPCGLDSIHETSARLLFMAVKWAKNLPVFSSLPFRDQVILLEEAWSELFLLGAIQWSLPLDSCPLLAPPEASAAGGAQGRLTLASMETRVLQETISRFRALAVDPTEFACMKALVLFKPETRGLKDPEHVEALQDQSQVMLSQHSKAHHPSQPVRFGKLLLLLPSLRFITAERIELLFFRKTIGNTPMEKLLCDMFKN
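System: GST-tagged NR2E3 plus biotinylated RetCOR corepressor; Amount: 1.35 nM GST-tagged NR2E3 final; Dosing: single nominal compound dose of 4.8 µM; Schedule: 5 h incubation at 4 °C; Technique: TR-FRET with europium anti-GST and streptavidin-D2, 340 nm excitation; Controls: biotin wells as high control, 0.6% DMSO wells as low control.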
NR2E3 ag-2 – human photoreceptor-specific nuclear receptor agonism; inhibition of corepressor binding, % at 3.98 µM; CHO-S Gal4-NCOR/VP16-NR2E3 two-hybrid, luciferase; hit rate 0.35% among 360,000; AID 602229; Q9Y5X4;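 active = inhibition above the mean of all tested compounds plus 3 SD, cut at about 70% in these data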;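 also: 0% = DMSO with NR2E3 transfected cells and 100% = cells lacking NR2E3 construct; higher means lower luciferase signal from less NR2E3 corepressor binding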
Rev-erbA mod – modulates human Rev-erb alpha binding to DNA | P20393 | Rev-erbα–FITC-DNA binding, fluorescence polarization, 90 min | activity, % at 10 µM | hit rate 0.79% among 370,000 | AID 1259318;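 active = activity above about 14%, limit read from the data; passing the limit was not always enough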;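 also: 0% = DMSO wells with 35 nM protein and 100% = DMSO wells with 750 nM protein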
GalR3 antagonist – antagonists of human GalR3. hit rate 0.44% among 360,000. inhibition, % at 3 µM. AID 651719. HEK293 GalR3-CNG cAMP membrane potential fluorescence; galR3 body fused to GalR1 C-terminus;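 active = inhibition above the screen-wide average plus 3 SD, cut at about 13% in these data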;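 also: forskolin and galanin both at EC90 stimulate the cells; cAMP rise reported by CNG channel membrane potential dye signal; 0% = forskolin plus galanin with DMSO and 100% = forskolin alone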
Target sequence (O60755 1-299 limits assumed): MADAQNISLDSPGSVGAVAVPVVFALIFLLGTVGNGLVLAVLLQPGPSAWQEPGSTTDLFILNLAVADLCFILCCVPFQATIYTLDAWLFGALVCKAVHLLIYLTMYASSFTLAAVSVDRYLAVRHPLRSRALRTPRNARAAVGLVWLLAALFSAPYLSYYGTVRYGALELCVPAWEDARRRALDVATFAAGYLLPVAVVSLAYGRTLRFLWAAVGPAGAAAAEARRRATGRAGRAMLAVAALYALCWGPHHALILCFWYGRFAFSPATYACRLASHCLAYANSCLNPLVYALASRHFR
PG9 Ab binder – PG9 antibody binding by small molecule; TR-FRET gp120-PG9 antibody binding; inhibition, % at 6.7 µM; hit rate 0.43% among 360,000; AID 624416; in the data active = inhibition above about 8.5%
NR1D1 mod conf – confirmation of modulators of human Rev-erb alpha DNA binding; Rev-erb alpha FITC-DNA binding, fluorescence polarization, 90 min; activation, % at 25 µM; AID 1259319; hit rate 61% among 3,000; shares compounds with Rev-erbA mod;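 active = activation at or above a set limit, or at least 3 SD above the negative control mean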;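 also: 0% = 35 nM protein with DMSO and 100% = 750 nM protein high control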
RORg counter – RORgamma DNA-binding activity, dose-response counter-screen. shares compounds with Rev-erbA mod. purified RORgamma protein-FITC-DNA binding, fluorescence polarization. IC50, µM. hit rate 8% among 910;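 active = Compounds whose fitted half-maximal concentration for disrupting protein-DNA binding is below 10 micromolar; the record names Rev-erb in its text, so the target is in doubt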
The depositor's hits bear a star; i = inactive; / = no result given.

SMILES | NR2E3 ag-1 | NR2E3 ag-2 | Rev-erbA mod | GalR3 antagonist | PG9 Ab binder | NR1D1 mod conf | others
COc1ccc(NC(=O)C(C)N2c3cccc4cccc(c34)S2(=O)=O)cc1 (stereo unspecified) | 2 | 20 | 2 | -6 | -3 | /
N#Cc1nc(-c2ccccc2Cl)oc1N1CCN(C(=O)c2ccco2)CC1 | 5 | 1 | 25* | -4 | 2 | 3
COc1ccc2[nH]cc(/C=C/c3cc[n+](C)cc3)c2c1 | -13 | 22 | 69* | -7 | -23 | 58* | RORg counter=>40
COc1ccc(-c2cc(-c3nnc(SCc4cccc5ccccc45)n3N)[nH]n2)cc1 | / | / | -2 | / | / | /
COc1ccc(-c2cn(-c3ccc(C)cc3C)c(=S)[nH]2)cc1OC | 0 | 9 | 23* | -10 | 1 | -2
COc1ccc(Br)cc1C(=O)Nc1ccc(C(=O)NCC(C)C)cc1 | 3 | -9 | -2 | -7 | 1 | /
CC(=O)c1c(C)[nH]c(C(=O)Nc2cc(S(=O)(=O)N3CCCCC3)ccc2C)c1C | 3 | -20 | 17* | -2 | -1 | 9
COC[C@@H]1CCCN1c1cccc2c1S(=O)(=O)N(C1CC1)CC[C@@H](C)O2 | / | / | -1 | / | / | /
C=CCN1C(=O)c2n[nH]c(C(C)C)c2C1c1ccc(C)cc1 (stereo unspecified) | / | / | -2 | 2 | 0 | /
COc1ccc(Cn2ccc3ccc(-c4ccc5ccn(C(=O)c6ccccc6OC)c5c4)cc32)cc1 | / | / | 71* | / | / | 63* | RORg counter=>40
COc1ccc(-c2c(C)nc(N)nc2-c2ccc(OCc3ccc(C)cc3)cc2O)cc1OC | 1 | 5 | 123* | -7 | -2 | 85* | RORg counter=>40
CCOC(=O)N1CCC(NC(=O)c2ccccc2C(=O)O)CC1 | -1 | -8 | -3 | -2 | -2 | /
COc1ccc(C2=NS(=O)(=O)N(C)C(C(=O)NC(C)c3ccccc3)=C2)cc1OC (stereo unspecified) | 0 | -41 | -4 | 6 | 0 | /
Cc1nc(N2CCN(c3ccccn3)CC2)c2c(C)c(C(=O)Nc3ccc(Br)cc3C)sc2n1 | 4 | 1 | 40* | 0 | 1 | -13
CO[C@H]([C@H](C)/C=C/N(C)C=O)[C@@H](C)C(O)CC[C@H](C)[C@H](O)[C@H](C)[C@H]1OC(=O)/C=C/C(C)=C/C[C@H](O)C[C@@H]2C=CC[C@@H](C[C@H](OC)[C@@]3(CO3)[C@@H](OC)C[C@@H](OC)[C@@H]1C)O2 (stereo partly specified) | / | / | -2 | / | / | /
Clc1ccccc1NN(Cc1ccncc1)c1ccccc1Cl | / | -6 | 18* | -6 | 0 | 10
Cc1ccc(C(=O)CNc2cccc([N+](=O)[O-])c2)cc1 | 1 | -3 | 15* | -6 | -3 | -2
O=c1c2ccccc2[nH]c(=S)n1Cc1ccccc1 | 4 | 11 | 19* | -12 | 0 | 6
COc1ccc2c(c1)CCCN2C(=O)C1CCCN(S(=O)(=O)c2cc(OC)ccc2OC)C1 (stereo unspecified) | / | / | 7 | / | / | /
CCCC[C@@H]1C=C(C(=O)O)[C@H](c2ccc(C)cc2)N1S(=O)(=O)c1ccc(C)cc1 | / | 9 | 6 | -6 | -1 | /
CCOC(=O)c1sc(=NC(=O)CCSc2ccccc2)n(C)c1C | 4 | -34 | 27* | 0 | -1 | 13
Cn1c2ccccc2c(=O)c2cc(C#CC3(O)CCCCC3)ccc21 | -1 | -4 | -7 | -5 | -1 | /
Brc1ccc(-c2nn3c(-c4ccccc4)nnc3s2)cc1 | / | / | 34* | / | / | 71* | RORg counter=2.9*
O=C(Nc1cc(Cl)ccc1F)C1CCCN1S(=O)(=O)c1cccc2cccnc12 (stereo unspecified) | / | / | -1 | / | / | /
COC(=O)[C@]12C[C@H](CC(=O)NCC34CC5CC(CC(C5)C3)C4)C(=O)N(Cc3ccco3)C1=C[C@H](COCc1ccccc1)O[C@@H]2C | / | / | 2 | / | / | /
SMILES | NR2E3 ag-1 | NR2E3 ag-2 | Rev-erbA mod | GalR3 antagonist | PG9 Ab binder | NR1D1 mod conf | others
C[C@@H]1C=CCCO[C@]12C(=O)N(CC1CC1)c1cccc(Br)c12 | / | / | 13* | -8 | 1 | -2
Cc1ccc(-c2nc(SCC(=O)Nc3cc(C)on3)c3c(=O)n(C)c(=O)n(C)c3n2)cc1 | 1 | 9 | 24* | -1 | 1 | 18*
COc1ccc(-c2nnc(SCC(=O)Nc3ccc(S(=O)(=O)Nc4nccs4)cc3)n2-c2ccc(OC)cc2)cc1 | / | / | -3 | / | / | /
O=C(CCc1ccccc1)N[C@H]1[C@@H](OC(=O)c2ccco2)CCC[C@]12C(=O)N(Cc1ccccc1)c1ccccc12 | / | / | -4 | / | / | /
COc1ccc(C2Nc3ccccc3C(=O)N2c2ccc(F)cc2)cc1CSc1ccccn1 (stereo unspecified) | -8 | -6 | 30* | 4 | -8 | 15
CCc1sc2nc(SCC(=O)Nc3cc(C)on3)n(-c3cccc(OC)c3)c(=O)c2c1C | 2 | -14 | 34* | 1 | 8 | 22*
C#C[C@]1(O)CCC2C3CCC4=CC(=O)CC[C@@H]4C3CC[C@@]21CC (stereo partly specified) | / | / | -3 | / | / | /
CCCCCCC(=O)OCC(=O)c1ccc2c(c1)NC(=O)CO2 | 1 | -9 | 9 | 0 | 0 | /
COc1ccc(C(=O)c2c[nH]c(C(=O)NCc3cccs3)c2)cc1 | 0 | -24 | 43* | -7 | 0 | 63* | RORg counter=>40
CCNC(=O)C[C@H]1CC[C@H]2[C@@H](COc3ccc(NC(=O)Nc4ccccc4)cc3C(=O)N2C)O1 | / | / | 34* | / | / | 13*
COc1ccccc1C(=O)COC(=O)Cn1[nH]c(=O)c2ccccc2c1=O | 5 | -18 | 22* | -4 | 0 | 9
CCN(CC)c1ccc(/C=C(/C#N)C(=O)NCc2ccccc2)o1 | -4 | -80 | 25* | 1 | -14 | 6
O=C(c1ccccc1F)N(Cc1ccc2c(c1)OCO2)Cc1cc2cc3c(cc2n2nnnc12)OCO3 | -1 | -19 | 34* | 2 | -1 | 16
CC(=O)c1sc2c(c1OC(=O)c1ccc(Cl)cc1)c(=O)n(-c1ccccc1)c(=S)n2-c1ccccc1 | / | 9 | 45* | -6 | -1 | 10
O=C(O)C12CC3CC(C1)CC(n1ncc(NCc4ccco4)c(Cl)c1=O)(C3)C2 | -6 | 11 | -5 | 3 | 1 | /
COC(=O)C[C@@H]1CC[C@@H]2[C@H](COc3ccc(NC(=O)c4cccc(OC)c4)cc3C(=O)N2C)O1 | / | / | -7 | / | / | /
CCc1ccc(-c2cc(C(F)(F)F)n3nc(C(=O)Nc4c(C)nn(Cc5ccccc5C)c4C)cc3n2)s1 | 1 | 6 | / | / | / | /
CC1=NCCN1S(=O)(=O)c1c(C(C)C)cc(C(C)C)cc1C(C)C | 5 | -8 | 45* | -4 | 1 | 44* | RORg counter=>40
Cn1c(SCC(=O)NCCc2ccccc2)ncc(C(=O)Nc2ccccc2)c1=O | 1 | -9 | 30* | -4 | 5 | 20*
COc1ccc(OC)c(N(CC(=O)N2CCC(C)CC2)S(=O)(=O)c2ccc(OC)c(OC)c2)c1 | 1 | -16 | 2 | -4 | 0 | /
Cc1cccc(C)c1OC(=O)CSc1nnc(-c2ccccc2O)o1 | 4 | 16 | 29* | 2 | 5 | 26*
COC(=O)c1ccc(Cn2ccc3ccc(-c4ccc5ccn(C(=O)c6ccccc6OC)c5c4)cc32)cc1 | / | / | 47* | / | / | 72* | RORg counter=>40
Cc1ccc(S(=O)(=O)N(C(=O)c2ccncc2)c2ccc(OC(=O)c3ccncc3)c3ccccc23)c(C)c1 | 1 | -27 | / | / | / | /
CCCSS/C(CCO)=C(/C)N(C=O)Cc1cnc(C)nc1N | / | / | -4 | / | / | /
Cc1cccc(C)c1NC(=O)CN(C)C(=O)CCc1nc2sc3c(c2c(=O)[nH]1)CCCC3 | 2 | -4 | 3 | -6 | 2 | /
